Here are results for seven compounds from ChEMBL document CHEMBL1151731, “Targeting pro-invasive oncogenes with short chain fatty acid-hexosamine analogues inhibits the mobility of metastatic MDA-MB-231 breast cancer cells” (J Med Chem, 2008).

Assay [1] has as its system MDA-MB-231. The experiment in a line: Increase in sialic acid production in human MDA-MB-231 cells by periodate-resorcinal assay. In kind it is functional, cell-based. A digest of the protocol:
(§1)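 Periodate-resorcinol assay for total sialic acid, adapted to small volumes. Treated cells were trypsinized, washed and resuspended in PBS, Coulter-counted, and lysed by three freeze-thaw cycles. Readings taken within five minutes. Molecules per cell calculated from the harvested cell number and a sialic acid standard curve run alongside. SEM, n ≥ 3.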

The test system of another assay is HEK AD293 (Homo sapiens). The assay can be described thus: Inhibition of NF-kappaB transcriptional activity in human HEK AD293 cells by luciferase reporter gene assay.
Assay [2] deals with MDA-MB-231. The assay can be described thus: Effect on proteosomal activity of human MDA-MB-231 cells measured after 3 days in absence of epoxomicin. In kind it is functional, cell-based. A digest of the protocol:
(§2)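 Viable MDA-MB-231 cells (100000 in 100 µL RPMI) incubated with a succinyl luminogenic proteasome substrate; activity expressed as luminescence normalized to untreated controls. Analogue exposure 3 days; epoxomicin control exposure 6 h. SEM of independent experiments in triplicate.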

Assay [3] deals with T1, Histone deacetylase (Homo sapiens) (UniProt Q13547+O15379+Q9UBN7+Q92769+Q9UQL6+Q8WUI4+Q9BY41+Q96DB2+P56524+Q9UKV0+Q969S8). The assay can be described thus: Inhibition of HDAC in human MDA-MB-231 cells assessed as decrease in MUC1 mRNA expression qRT-PCR. In kind it is cell-based.
Assay [4] concerns the target T1, Histone deacetylase (Homo sapiens). The experiment in a line: Inhibition of HDAC in human MDA-MB-231 cells assessed as increase in histone H3 acetylation after 2 days by densitometry.
The subject of assay [5] is MDA-MB-231. The experiment in a line: Antiproliferative activity against human MDA-MB-231 cells by Coulter counting analysis. In kind it is functional, cell-based. In outline:
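MDA-MB-231 cells grown in RPMI-1640 with 10% FBS and plated at 27000 cells/cm² with compound added at plating from EtOH stock (final EtOH 0.4% v/v). Incubated 3 days at 37 °C, 5% CO₂. Viable cells trypsinized and counted on a Coulter counter. SEM, n ≥ 3.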

In assay [6] the test system is MDA-MB-231. The assay can be described thus: Inhibition of human MDA-MB-231 cells migration at 50 uM by Boyden chamber assay. It is filed as functional, cell-based.
The test system of assay [7] is MDA-MB-231. The experiment in a line: Inhibition of human MDA-MB-231 cells invasion at 50 uM by Boyden chamber assay. In kind it is functional, cell-based.
Assay [8] has as its system MDA-MB-231. The experiment in a line: Suppression of pro-MMP9 mRNA level in human MDA-MB-231 cells after 3 days by qRT-PCR. It is filed as functional, cell-based. In outline:
(§3)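 Cells exposed 3 days to compound. RNA extracted with Trizol, DNase-treated and column-purified. qRT-PCR with Ct measured in quadruplicate; relative expression by the 2^-ΔΔCt method. Products checked on agarose gel. SEM of independent experiments done in triplicate.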
(In general: Quantitative PCR measures a nucleic acid by following its amplification.)

Assay [9] relates to MDA-MB-231. The assay can be described thus: Induction of salic acid production in human MDA-MB-231 cells by periodate-resorcinal assay. In kind it is functional, cell-based. In outline:
as §1

For assay [10], the system named is MDA-MB-231. The experiment in a line: Inhibition of proteosomal activity of human MDA-MB-231 cells measured after 6 hrs in presence of epoxomicin. It is filed as functional, cell-based. In outline:
as §2

Assay [11] relates to MDA-MB-231. The assay can be described thus: Suppression of CXCR4 mRNA in human MDA-MB-231 cells after 3 days by qRT-PCR. It is filed as functional, cell-based. A digest of the protocol: as §3
For assay [12], the target named is T1, Histone deacetylase (Homo sapiens). The assay can be described thus: Inhibition of HDAC in human MDA-MB-231 cells assessed as increase in p21 mRNA level by qRT-PCR. In kind it is cell-based.
Assay [13] has as its system MDA-MB-231. The experiment in a line: Reduction of endogenous NFKB1 (p105) mRNA level in human MDA-MB-231 cells. It is filed as functional, cell-based.
The test system of assay [14] is MDA-MB-231. The experiment in a line: Increase in human MDA-MB-231 cells invasion at 10 mM. In kind it is functional, cell-based.
Assay [15] deals with MDA-MB-231. The assay can be described thus: Increase in intracellular sialic acid production in human MDA-MB-231 cells at 50 mM. It is filed as functional, cell-based.
The test system of assay [16] is MDA-MB-231. The experiment in a line: Increase in human MDA-MB-231 cells invasion at 30 mM. In kind it is functional, cell-based.
For assay [17], the system named is MDA-MB-231. The experiment in a line: Growth inhibition of human MDA-MB-231 cells assessed as rounded-up morphology after 3 days by phase contrast micrograph.
The test system of assay [18] is MDA-MB-231. The experiment in a line: Inhibition of human MDA-MB-231 cells invasion at 150 uM after 2 days by Boyden chamber assay. In kind it is functional, cell-based. In outline: (§4)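 Cells pretreated 2 or 3 days with compound (final EtOH 0.4% v/v), then trypsinized and resuspended in serum-free RPMI-1640. 50000 viable cells per chamber (equal loading confirmed by WST-8) in modified Boyden chambers. Migration measured through 8.0 µm pores toward a serum gradient; invasion through a Matrigel layer. After 24 h at 37 °C, cells were stained with Diff-Quik and counted. Viability rechecked by WST-8 at 24 h. SEM of technical replicates (n = 6 or 3); double-sided t test.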

In assay [19] the test system is MDA-MB-231. The experiment in a line: Decrease in MUC1 mRNA transcription in human MDA-MB-231 cells by qRT-PCR. It is filed as functional, cell-based. In outline:
(§5)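 MDA-MB-231 RNA extracted with Trizol, DNase-treated and column-purified. qRT-PCR with Ct values in quadruplicate; relative expression by 2^-ΔΔCt from average Ct. Amplicons verified by agarose gel electrophoresis.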

Assay [20] has as its system MDA-MB-231. The assay can be described thus: Inhibition of human MDA-MB-231 cells invasion at 50 uM after 3 days by Boyden chamber assay. It is filed as functional, cell-based. In outline: as §4
Assay [21] has as its system MDA-MB-231. The assay can be described thus: Inhibition of human MDA-MB-231 cells invasion at 50 uM after 2 days by Boyden chamber assay. In kind it is functional, cell-based. A digest of the protocol: as §4
Assay [22] deals with MDA-MB-231. The assay can be described thus: Inhibition of human MDA-MB-231 cells migration at 50 uM after 3 days by Boyden chamber assay. It is filed as functional, cell-based. In outline: as §4
The subject of assay [23] is MDA-MB-231. The experiment in a line: Inhibition of NF-kappaB transcriptional activity in human MDA-MB-231 cells at 125 uM by luciferase reporter gene assay. More on the design: scale not given: the % may be the effect or the level left. It is filed as cell-based. In outline:
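MDA-MB-231 cells electroporated with an NF-κB luciferase reporter plus an equal mass of SV-promoter β-galactosidase plasmid. Replated after 24 h recovery and treated with compound. NF-κB transactivation taken as the luciferase to β-galactosidase activity ratio. SEM of independent experiments in triplicate.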

For assay [24], the system named is MDA-MB-231. The assay can be described thus: Decrease in MMP9 gelatinase activity in human MDA-MB-231 cells after 3 days by Zymogram assay. It is filed as functional, cell-based.
A further assay has as its system HEK293. The experiment in a line: Inhibition of NF-kappaB transcriptional activity in human HEK AD293 cells at 125 uM by luciferase reporter gene assay. It is filed as cell-based. Set-up: scale not given: the % may be the effect or the level left. In outline:
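HEK AD293 cells (DMEM, 10% FBS) lipofected with an NF-κB consensus luciferase reporter plus an equal mass of SV-promoter β-galactosidase plasmid. Replated after 24 h recovery and treated with compound. Luciferase read by chemiluminescence and β-galactosidase colorimetrically; activity expressed as their ratio. SEM of independent experiments in triplicate.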
A general note: A reporter such as luciferase makes a cellular process visible.

The test system of assay [25] is MDA-MB-231. The assay can be described thus: Growth inhibition of human MDA-MB-231 cells after 3 to 5 days. In kind it is functional, cell-based. A digest of the protocol: (§6)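 Proliferation followed over time up to 15 days in MDA-MB-231 cells (RPMI-1640, 10% FBS, 37 °C, 5% CO₂). Compound added at plating from EtOH stock, final EtOH 0.4% v/v. Data averaged from triplicate experiments.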

For assay [26], the system named is MDA-MB-231. The assay can be described thus: Enhancement of NFkappaB1 level in human MDA-MB-231 cells by qRT-PCR. In kind it is functional, cell-based. In outline:
as §5

In assay [27] the test system is MDA-MB-231. The experiment in a line: Increase in MUC1 mRNA transcription in human MDA-MB-231 cells by qRT-PCR. In kind it is functional, cell-based. A digest of the protocol:
as §5

Assay [28] has as its system MDA-MB-231. The experiment in a line: Downregulation of CXCR4 in human MDA-MB-231 cells by qRT-PCR. It is filed as functional, cell-based.
Assay [29] relates to MDA-MB-231. The assay can be described thus: Growth inhibition of human MDA-MB-231 cells after 15 days. In kind it is functional, cell-based. In outline: as §6
For assay [30], the system named is MDA-MB-231. The experiment in a line: Cytotoxicity against human MDA-MB-231 cells at >= 150 uM. It is filed as functional, cell-based.
For assay [31], the system named is MDA-MB-231. The assay can be described thus: Suppression of MUC1 transcription in human MDA-MB-231 cells by qRT-PCR. It is filed as functional, cell-based. In outline: as §5

The structures appear in SMILES notation. The source made the active and inactive calls. The rule behind the calls is not given here.

With `CCCC(=O)OC1O[C@H](CO)[C@@H](OC(=O)CCC)[C@H](OC(=O)CCC)[C@@H]1NC(C)=O` (stereo partly specified), the result with MDA-MB-231 [1] was Active. Also, the outcome in the assay with HEK AD293 (Homo sapiens) was inactive.

For `CCCC(=O)OC[C@H]1OC(OC(=O)CCC)[C@@H](OC(=O)CCC)[C@@H](OC(=O)CCC)[C@@H]1OC(=O)CCC` (stereo partly specified), the result (in the assay with MDA-MB-231 [2]; in assay [3]; with MDA-MB-231 [6]; with MDA-MB-231 [7]; with MDA-MB-231 [9]; in the assay on MDA-MB-231 [13]) was inactive. In addition, the result (in assay [4]; in the assay on MDA-MB-231 [5]; with MDA-MB-231 [8]; in the assay with MDA-MB-231 [10]; with MDA-MB-231 [11]; in assay [12]) was Active.

As for `CCCC(=O)O`, the outcome in assay [4] and in assay [12] was Active.

As for `CC(=O)N[C@H](C=O)[C@@H](O)[C@H](O)[C@H](O)CO`, the outcome in the assay on MDA-MB-231 [14] and in the assay with MDA-MB-231 [15] was Active. Also, the outcome with MDA-MB-231 [16] was inactive.

As to `CCCC(=O)OC[C@H]1OC(OC(=O)CCC)[C@@H](NC(C)=O)[C@@H](OC(=O)CCC)[C@@H]1OC(=O)CCC` (stereo partly specified), the outcome in the assay on MDA-MB-231 [2] and in the assay on MDA-MB-231 [8] was inactive. Further, the outcome (in assay [3]; in assay [4]; in the assay with MDA-MB-231 [5]; with MDA-MB-231 [17]; with MDA-MB-231 [18]; with MDA-MB-231 [19]) was Active. Also, the result (in the assay with MDA-MB-231 [20]; with MDA-MB-231 [21]; with MDA-MB-231 [22]; with MDA-MB-231 [10]; in the assay with MDA-MB-231 [11]; in assay [12]) was Active. The outcome in the assay on MDA-MB-231 [13] was Active. The Activity result is “Dose-dependent effect” in the assay on MDA-MB-231 [9], 75% in the assay on MDA-MB-231 [23], “Dose-dependent effect” with MDA-MB-231 [24] and 75% with HEK293.

`CCCC(=O)OC[C@@H](OC(=O)CCC)[C@@H](OC(=O)CCC)[C@@H]1OC(OC(=O)CCC)(C(=O)OC)C[C@H](OC(=O)CCC)[C@@H]1NC(C)=O` (stereo partly specified): the outcome with MDA-MB-231 [25], with MDA-MB-231 [26], with MDA-MB-231 [27] and in the assay with MDA-MB-231 [28] was Active. In addition, in the assay on MDA-MB-231 [29], the result was inactive.

As to `CCCC(=O)OC[C@H]1OC(O)[C@@H](NC(C)=O)[C@@H](OC(=O)CCC)[C@@H]1OC(=O)CCC` (stereo partly specified), the result with MDA-MB-231 [1], in the assay with MDA-MB-231 [30] and in the assay with MDA-MB-231 [31] was Active.
